Data: article PMC5680101 (The journal of physical chemistry. B, 2017)

Tests used:
[1] = biological target: T1, SELENOK U92C (Homo sapiens, UniProt Q9Y6D0, U92C); assay: steady-state FP anisotropy, DDM desolvation of SELENOK U92C; assay type: binding; conditions: solubilized in 1.3 mM DDM
T1 sequence (Q9Y6D0 2-94 U92C): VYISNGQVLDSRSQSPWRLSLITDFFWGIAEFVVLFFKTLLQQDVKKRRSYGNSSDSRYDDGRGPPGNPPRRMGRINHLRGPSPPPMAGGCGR
Method in brief: (§1)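 Human proteins expressed as MBP fusions and purified in 1.3 mM DDM, which was the starting detergent concentration. Each was labelled with Texas Red C2 maleimide on its single accessible cysteine (C92 in SELENOK, C174 in SELENOS). Samples were diluted in wells with DDM buffers to 200 nM protein in 200 mM NaCl, 50 mM HEPES pH 7.4, 24°C. FP read at […] after 15 min equilibration; 24 h endpoints at 4°C. rmin extrapolated to lowest DDM.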

[2] = biological target: T2, SELENOS U188S (Homo sapiens, UniProt Q9BQE4); assay: steady-state FP anisotropy, DDM desolvation of SELENOS U188S; assay type: binding; conditions: solubilized in 1.3 mM DDM
T2 sequence (Q9BQE4 with tags, fused parts or gaps): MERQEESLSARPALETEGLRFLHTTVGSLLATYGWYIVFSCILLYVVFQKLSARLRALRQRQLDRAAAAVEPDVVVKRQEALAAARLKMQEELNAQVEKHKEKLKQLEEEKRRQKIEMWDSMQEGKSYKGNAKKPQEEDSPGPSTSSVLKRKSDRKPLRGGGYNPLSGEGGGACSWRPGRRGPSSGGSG
Method in brief: as §1

[3] = biological target: α-helical proteins; assay: FP anisotropy, DDM proteomicelles of the α-helical proteins; assay type: binding, Homo sapiens; conditions: 200 mM NaCl, 50 mM HEPES, pH 7.4, 24°C
Method in brief: as §1

[4] = in water; ref Anatrace, [29], [63]; cited from earlier work
[5] = biological target: OmpG (Escherichia coli, UniProt P76045, D245C); assay: biochemical; assay type: binding, E. coli
[6] = biological target: FhuA ΔC/Δ5L (Escherichia coli, UniProt P06971, DEL561-566/INS560[…], form not given); assay type: binding, E. coli
[7] = biological target: FhuA ΔC/Δ5L_25N (Escherichia coli, UniProt P06971); assay type: binding, E. coli
[8] = biological target: FhuA ΔC/Δ7L_30N (Escherichia coli, UniProt P06971); assay type: binding, E. coli
[9] = biological target: acidic β-barrel proteins; assay: steady-state FP anisotropy, detergent desolvation, acidic β barrels; assay type: binding, E. coli; conditions: physiological pH
Method in brief: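 Acidic β-barrels: FhuA ΔC/Δ5L, with a GS-rich single-Cys loop replacing turn T7, labeled with Texas Red C2 maleimide in 6 M Gdm-HCl. OmpG D224C labeled in 8 M urea at 1:20 protein:dye. Detergent-refolded protein diluted into wells of varying detergent spanning the CMC, 28 nM final protein. 15 min equilibration, kinetic steady-state anisotropy read, 24 h endpoints covered at 4°C.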

[10] = system: basic β-barrel proteins; assay: steady-state FP anisotropy, detergent desolvation, basic β barrels; assay type: binding, E. coli
Method in brief: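 Basic FhuA variants, C-terminal His6, labeled with 200 μM Texas Red C2 maleimide overnight at room temperature in 6 M Gdm-HCl. Denatured protein refolded by 50-fold dilution into 200 mM NaCl, 50 mM HEPES, pH 7.4, 4°C, detergent above CMC. Then diluted into wells of varying detergent, 28 nM final protein. 15 min equilibration, kinetic anisotropy read, 24 h endpoints at 4°C.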

[11] = calculated at the midpoint of the dissociation phase
[12] = decrease in hydrodynamic radius as a result of detergent desolvation
[13] = four-parameter Hill fit, 200 mM NaCl, 50 mM HEPES, pH 7.4, 24°C
[14] = maximum anisotropy at detergent concentrations above the CMC, 200 mM NaCl, 50 mM HEPES, pH 7.4
[15] = maximum hydrodynamic radius of the proteomicelle
[16] = minimum anisotropy, extrapolated for the lowest detergent concentration, 200 mM NaCl, 50 mM HEPES, pH 7.4
[17] = rotational diffusion coefficient under desolvation conditions
[18] = rotational diffusion coefficient under solvation conditions
[19] = read-out: Kd (apparent dissociation constant), midpoint of dose-dependent dissociation phase, 200 mM NaCl, 50 mM HEPES, pH 7.4, 24°C

Chain of OmpG (P76045 22-301 D245C): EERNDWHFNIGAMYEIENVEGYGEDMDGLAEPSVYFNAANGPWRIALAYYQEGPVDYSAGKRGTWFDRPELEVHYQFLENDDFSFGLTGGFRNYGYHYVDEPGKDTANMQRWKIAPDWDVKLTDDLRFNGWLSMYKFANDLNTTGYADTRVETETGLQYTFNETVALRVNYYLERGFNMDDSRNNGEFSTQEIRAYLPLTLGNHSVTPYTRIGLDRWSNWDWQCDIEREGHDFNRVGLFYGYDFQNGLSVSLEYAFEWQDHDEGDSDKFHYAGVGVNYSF
Chain of FhuA ΔC/Δ5L (P06971 194-747, stated change not applied): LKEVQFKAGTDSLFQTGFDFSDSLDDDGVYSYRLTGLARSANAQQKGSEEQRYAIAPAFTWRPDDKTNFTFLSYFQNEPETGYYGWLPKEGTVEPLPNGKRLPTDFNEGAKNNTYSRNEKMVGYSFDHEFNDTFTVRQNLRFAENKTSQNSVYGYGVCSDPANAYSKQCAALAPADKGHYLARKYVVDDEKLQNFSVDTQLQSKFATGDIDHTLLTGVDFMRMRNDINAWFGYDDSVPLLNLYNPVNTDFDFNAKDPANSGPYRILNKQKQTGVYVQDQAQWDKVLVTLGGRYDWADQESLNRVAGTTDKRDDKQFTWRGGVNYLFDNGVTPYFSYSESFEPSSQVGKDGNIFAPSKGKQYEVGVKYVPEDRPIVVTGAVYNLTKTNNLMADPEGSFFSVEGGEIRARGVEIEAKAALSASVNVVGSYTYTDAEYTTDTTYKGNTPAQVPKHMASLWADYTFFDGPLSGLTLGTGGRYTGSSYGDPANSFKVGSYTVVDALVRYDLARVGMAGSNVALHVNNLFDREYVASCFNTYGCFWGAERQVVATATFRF
Chain of FhuA ΔC/Δ5L_25N (P06971 194-747, stated change not applied): as above
Chain of FhuA ΔC/Δ7L_30N (P06971 194-747, stated change not applied): as above

CCCCCCCCCCCCO[C@@H]1O[C@H](CO)[C@@H](O[C@H]2O[C@H](CO)[C@@H](O)[C@H](O)[C@H]2O)[C@H](O)[C@H]1O [DDM, n-dodecyl-β-D-maltoside]
rotational diffusion coefficient, Dr fast [1]: ~ 1.3×10^8 s^−1 | rmin ([1]; 200 nM protein): 0.095 ± 0.002 | rotational diffusion coefficient, Dr fast [2]: ~ 1.1×10^8 s^−1 | rmin ([2]; 200 nM protein): 0.103 ± 0.002 | apparent Kd relative to the CMC [3]: greater than the CMC | Aggregation number, Nagg [4]: ~78–149

CCCCCCCCCCO[C@@H]1O[C@H](CO)[C@@H](O[C@H]2O[C@H](CO)[C@@H](O)[C@H](O)[C@H]2O)[C@H](O)[C@H]1O [DM, n-decyl-β-D-maltoside]
Kd [5]: 1800 ± 400 µM | q (slope factor or transition steepness) [5, 11]: 0.064 mM⁻¹ | ΔRh [5, 12]: 0.95 ± 0.04 nm | p (Hill coefficient) [5, 13]: 4.1 ± 1.2 | rmax [5, 14]: 0.327 ± 0.001 | Rh max [5, 15]: 2.6 nm | rmin [5, 16]: 0.214 ± 0.005 | Dr fast [5, 17]: 3.5 ± 0.2 10^7 s^−1 | Dr slow [5, 18]: 0.89 ± 0.02 10^7 s^−1 | ΔG ([5]; ΔG = RT ln Kd): -3.7 ± 0.1 kcal/mol | q (slope factor or transition steepness) [6, 11]: 0.072 mM⁻¹ | ΔRh [6, 12]: 1.6 ± 0.1 nm | p (Hill coefficient) [6, 13]: 3.5 ± 0.5 | rmax [6, 14]: 0.360 ± 0.001 | Rh max [6, 15]: 3.3 nm | rmin [6, 16]: 0.219 ± 0.005 | Kd [6, 19]: 1700 ± 100 µM | Dr fast [6, 17]: 3.3 ± 0.2 10^7 s^−1 | Dr slow [6, 18]: 0.44 ± 0.01 10^7 s^−1 | ΔG ([6]; ΔG = RT ln Kd): -3.8 ± 0.1 kcal/mol | q (slope factor or transition steepness) [7, 11]: 1.30 mM⁻¹ | ΔRh [7, 12]: 1.5 ± 0.1 nm | p (Hill coefficient) [7, 13]: 27 ± 3 | rmax [7, 14]: 0.343 ± 0.002 | Rh max [7, 15]: 3.0 nm | rmin [7, 16]: 0.166 ± 0.003 | Kd [7, 19]: 900 ± 100 µM | Dr fast [7, 17]: 5.6 ± 0.2 10^7 s^−1 | Dr slow [7, 18]: 0.66 ± 0.03 10^7 s^−1 | ΔG ([7]; ΔG = RT ln Kd): -4.1 ± 0.1 kcal/mol | q (slope factor or transition steepness) [8, 11]: 1.07 mM⁻¹ | ΔRh [8, 12]: 1.0 ± 0.1 nm | p (Hill coefficient) [8, 13]: 27 ± 6 | rmax [8, 14]: 0.312 ± 0.001 | Rh max [8, 15]: 2.4 nm | rmin [8, 16]: 0.168 ± 0.007 | Kd [8, 19]: 900 ± 100 µM | Dr fast [8, 17]: 1.0 ± 0.1 10^7 s^−1 | Dr slow [8, 18]: 5.5 ± 0.4 10^7 s^−1 | ΔG ([8]; ΔG = RT ln Kd): -4.1 ± 0.1 kcal/mol | Kd [9]: ~1800 µM | Hill cooperativity p ([10]; basic FhuA proteins, pH 7.4): ~ 27 | Kd ([10]; physiological pH): ~900 µM
